UPR XBP1 act: activators of adaptive arm of unfolded protein response (XBP1); CHO-XBP1 luciferase reporter, IRE1-XBP1 UPR activation, luminescence; percent of tunicamycin response, DMSO as zero; activation, % at 20 µM; actives 0.33% (n = 330,000); AID 463104;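 active = versus positive control, 20 µM dose yields 30% or more activation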
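Material – CHO cell line with stable XBP1 luciferase reporter · Buffer or medium – F12 plus 10% FBS · Compound – single point, 20 µM final compound, 1% DMSO · Schedule – 16-18 h cell attachment at 37 °C, then 6 h compound exposure · Signal – Steady-Glo luminescence read · Benchmarks – high control tunicamycin 10 µg/mL final, low control DMSO vehicle only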
CHOP inh: blocks CHOP induction under ER stress. CHO-K1 CHOP-promoter luciferase, tunicamycin-induced, 15-18 h. inhibition, % at 10 µM. actives 3.8% (n = 220,000);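 active = compounds that reduced the stress-induced luciferase reporter signal by more than about 70% of percent inhibition, limit read from the data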
pCIP destab: lowers stability of the mouse p/CIP coactivator protein. F442A p/CIP-EGFP cells, EGFP fluorescence, 16 h. decrease of EGFP signal, % at 10 µM. actives 0.01% (n = 290,000). AID 1984;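 active = EGFP signal decrease of at least 30% at 10 µM or well 3 SD below plate mean, unless failing retest; inactive = the rest, including hits failing retest or dose response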
Target sequence (Q05BA5 1-1403): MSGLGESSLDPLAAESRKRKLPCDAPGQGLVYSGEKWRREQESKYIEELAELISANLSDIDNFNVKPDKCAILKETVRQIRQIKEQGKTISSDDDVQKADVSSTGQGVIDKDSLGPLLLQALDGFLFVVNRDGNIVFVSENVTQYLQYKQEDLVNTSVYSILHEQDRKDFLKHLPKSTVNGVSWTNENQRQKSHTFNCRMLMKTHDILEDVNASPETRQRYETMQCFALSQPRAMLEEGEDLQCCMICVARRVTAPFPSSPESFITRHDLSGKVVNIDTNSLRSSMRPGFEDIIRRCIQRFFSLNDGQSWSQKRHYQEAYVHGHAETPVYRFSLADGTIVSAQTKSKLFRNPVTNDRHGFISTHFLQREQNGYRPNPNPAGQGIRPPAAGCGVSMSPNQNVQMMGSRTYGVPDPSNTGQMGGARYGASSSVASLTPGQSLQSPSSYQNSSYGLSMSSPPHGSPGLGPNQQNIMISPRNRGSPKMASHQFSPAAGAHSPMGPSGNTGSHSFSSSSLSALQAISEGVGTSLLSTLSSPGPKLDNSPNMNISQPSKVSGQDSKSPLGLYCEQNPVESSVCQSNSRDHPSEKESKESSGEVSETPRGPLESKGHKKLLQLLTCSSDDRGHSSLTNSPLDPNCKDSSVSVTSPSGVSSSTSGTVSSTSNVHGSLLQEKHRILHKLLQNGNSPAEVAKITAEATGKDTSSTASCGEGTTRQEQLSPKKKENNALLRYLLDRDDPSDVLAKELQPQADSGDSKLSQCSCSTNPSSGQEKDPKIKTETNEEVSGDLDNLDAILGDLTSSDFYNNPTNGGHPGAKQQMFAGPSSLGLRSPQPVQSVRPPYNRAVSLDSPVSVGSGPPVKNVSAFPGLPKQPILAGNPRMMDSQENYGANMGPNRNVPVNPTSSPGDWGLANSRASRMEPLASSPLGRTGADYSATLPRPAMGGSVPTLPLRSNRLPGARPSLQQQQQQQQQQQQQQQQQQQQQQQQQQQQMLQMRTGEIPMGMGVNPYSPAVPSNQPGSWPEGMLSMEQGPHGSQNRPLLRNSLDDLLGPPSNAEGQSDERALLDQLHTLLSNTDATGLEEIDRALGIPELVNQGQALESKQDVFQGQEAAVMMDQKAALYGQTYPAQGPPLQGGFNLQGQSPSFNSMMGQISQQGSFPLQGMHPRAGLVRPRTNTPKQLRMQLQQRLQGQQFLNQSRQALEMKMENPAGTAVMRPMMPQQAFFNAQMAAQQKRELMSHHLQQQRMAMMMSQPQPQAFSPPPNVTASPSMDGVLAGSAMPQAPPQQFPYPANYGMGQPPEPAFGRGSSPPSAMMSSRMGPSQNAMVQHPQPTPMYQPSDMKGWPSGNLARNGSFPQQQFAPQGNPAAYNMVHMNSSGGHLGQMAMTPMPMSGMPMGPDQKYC
B2AR ag: activates human beta-2 adrenergic receptor causing internalization. response, % (test concentration not listed). actives 0.43% (n = 340,000). Am2.2-beta2AR cells, FAP receptor internalization, flow cytometry;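 active = response above a set limit, near 3 SD of response in nonfluorescent compounds, cut at about 42% in these data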
Dynein cargo inh: dynein cargo transport inhibition; AID 1381; z-score, hits read low; actives 0.47% (n = 220,000); 3617.4 mouse cells, GR-EGFP nuclear translocation imaging; test concentration mostly 20 µM; stimulated with dexamethasone, 1 µM; active compounds read low;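 active = plate z-score of nuclear minus cytoplasmic receptor signal below a set negative limit, without overly bright fluorescence or cell loss, cut at about -3.5 in these data, passing the limit was not always enough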;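 also: z-score of nuclear minus cytoplasmic ring GR-EGFP intensity difference per well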
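Buffer or medium – tet-free medium with charcoal-stripped serum · Signal – automated 10x imaging of fixed Hoechst-stained cells · Also added – dexamethasone agonist, 1.0 µM final, for 30 min · Incubation – induction 48 h, compound 1 h, agonist 30 min · Read-out – GR-EGFP nuclear translocation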
UPR CHOP act: apoptotic UPR (CHOP) activation. CHO-CHOP luciferase reporter, luminescence; percent of tunicamycin response over DMSO baseline. AID 449763. activation, % at 10 µM. actives 0.34% (n = 330,000);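 active = at 10 µM dose, activation of 40% or more, normalized to positive control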
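Test system: CHO CHOP reporter cells. Input: 500 CHO-CHOP cells per well. Medium: F12 with 10% FBS. Technique: luciferase luminescence. Measure: percent activation relative to tunicamycin control. Dosing: 10 µM compound, 0.5% DMSO. Timing: 16-18 h cell attachment, then 6 h compound exposure, 37 °C.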
CHOP confirm: confirmation of CHOP induction inhibitors; actives 45% (n = 2,100); inhibition, % at 10 µM; CHO-CHOP promoter luciferase reporter, tunicamycin-induced, luminescence; shares compounds with CHOP inh;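 active = mean of three repeat readings of reporter signal inhibition above a set limit, cut at about 70% in these data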
Hits are given with their value. This excerpt belongs to a sample that is enriched for hits.

`CCN(CC(O)Cn1c2ccccc2c2ccccc21)S(=O)(=O)c1ccc(C)cc1` (stereo unspecified) gave UPR XBP1 act inactive, CHOP inh 99, pCIP destab inactive, B2AR ag inactive, Dynein cargo inh inactive, UPR CHOP act inactive and CHOP confirm inactive.
For CCOC(=O)C1=C(Cc2ccc(F)cc2)C(=O)c2ccccc2C1=O the results were UPR XBP1 act inactive, CHOP inh 108, pCIP destab inactive, B2AR ag inactive, Dynein cargo inh inactive, UPR CHOP act 125 and CHOP confirm inactive.
Screening Cc1nc(NC(=O)CSC2=NCCS2)sc1C(=O)N(C)C returned UPR XBP1 act inactive, pCIP destab inactive, B2AR ag inactive and UPR CHOP act inactive.
`COc1ccc2oc(=O)c(-c3cn4ccc(C)cc4n3)cc2c1` gave UPR XBP1 act inactive, CHOP inh 97, pCIP destab inactive, B2AR ag inactive, Dynein cargo inh inactive, UPR CHOP act inactive and CHOP confirm inactive.
For O=C(Nc1nccs1)c1cc2c(s1)CCCCC2 the results were UPR XBP1 act inactive, CHOP inh 98, pCIP destab inactive, B2AR ag inactive, Dynein cargo inh inactive, UPR CHOP act inactive and CHOP confirm 78.
Screening Cc1cc(NC(=O)NC2(C(F)(F)F)Oc3ccc(Cl)cc3O2)no1 (stereo unspecified) returned UPR XBP1 act inactive, CHOP inh 99, pCIP destab inactive, B2AR ag inactive, Dynein cargo inh inactive, UPR CHOP act inactive and CHOP confirm 114.
CCN(C(=O)c1cc2c(=O)[nH]c3ccc(C)cc3c2s1)c1cccc(C)c1 was read as UPR XBP1 act inactive, CHOP inh 98, pCIP destab inactive, B2AR ag inactive, Dynein cargo inh inactive, UPR CHOP act inactive and CHOP confirm inactive.
Fc1ccc(CNC(=S)NC2CCCC2)cc1 was read as UPR XBP1 act inactive, CHOP inh inactive, pCIP destab inactive, B2AR ag inactive, Dynein cargo inh inactive and UPR CHOP act inactive.
Screening COc1ccc(NC(=O)CN(C)C(=O)CCc2c[nH]c3ccccc23)cc1 returned UPR XBP1 act inactive, pCIP destab inactive, B2AR ag inactive and UPR CHOP act inactive.
`CCc1ccc(Nc2cc(=O)n(C3CCCCC3)c(=O)[nH]2)cc1` gave UPR XBP1 act inactive, CHOP inh 105, pCIP destab inactive, B2AR ag inactive, Dynein cargo inh inactive, UPR CHOP act inactive and CHOP confirm inactive.
Screening C/C=C/C=N/Nc1nc(-c2ccc([N+](=O)[O-])cc2)cs1 returned UPR XBP1 act inactive, CHOP inh 97.7, pCIP destab inactive, B2AR ag inactive, Dynein cargo inh inactive, UPR CHOP act inactive and CHOP confirm inactive.
For C=CCN(C(=O)CCC(=O)O)C1CC(=O)N(c2ccc(OCCC)cc2)C1=O (stereo unspecified) the results were UPR XBP1 act inactive, CHOP inh inactive, pCIP destab inactive, B2AR ag inactive, Dynein cargo inh inactive and UPR CHOP act inactive.
CN(O)/C=N/C(=S)Nc1ccc(Cl)cc1Cl was read as UPR XBP1 act inactive, CHOP inh inactive, pCIP destab inactive, B2AR ag inactive, Dynein cargo inh inactive and UPR CHOP act inactive.
For O=c1[nH]c2ccccc2c(O)c1O the results were UPR XBP1 act inactive, CHOP inh inactive, pCIP destab inactive, B2AR ag inactive, Dynein cargo inh inactive and UPR CHOP act inactive.
Screening Cc1ccc2cc(C=O)c(N(C)C)nc2c1 returned UPR XBP1 act inactive, CHOP inh inactive, pCIP destab inactive, B2AR ag inactive, Dynein cargo inh inactive and UPR CHOP act inactive.

Screening data: PubChem BioAssay, several laboratories
